A short description of data set [1]: Selectivity index, ratio of IC50 for rat L6 cells to IC50 for bloodstream trypomastigote forms of Trypanosoma brucei rhodesiense STIB 900. The note with it: L6 cells.
Data set [2] is described as follows: Selectivity index, ratio of IC50 for rat L6 cells to IC50 for amastigote forms of Trypanosoma cruzi Tulahuen C4. As to conditions: L6 cells.
Data set [3] relates to L6. Description: Cytotoxicity against rat L6 cells assessed as cell viability. It counts as cell-based.
Data set [4] has as its system Leishmania donovani. In words: Antileishmanial activity against axenic amastigote forms of Leishmania donovani MHOM/ET/67/L82 assessed as inhibition of growth. It counts as functional, organism-based. In a few lines: (§1)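 Parasite growth assay run in 96-well format per an earlier protocol. Dose–response curves were constructed, and the 50% growth-inhibitory concentration was calculated by linear regression from the sigmoidal dose–inhibition curves.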

Data set [5] relates to Trypanosoma brucei rhodesiense. Description: Antitrypanosomal activity against bloodstream trypomastigote forms of Trypanosoma brucei rhodesiense STIB 900 assessed as inhibition of growth. Format: functional, organism-based. In outline:
as §1

Data set [6] relates to Trypanosoma cruzi. In words: Antichagasic activity against amastigote forms of Trypanosoma cruzi Tulahuen C4 assessed as inhibition of growth. It counts as functional, organism-based. In outline: as §1
Data set [7] is described as follows: Selectivity index, ratio of IC50 for rat L6 cells to IC50 for amastigote forms of Leishmania donovani MHOM/ET/67/L82. As to conditions: L6 cells.
In data set [8] the test system is Trypanosoma brucei brucei. In words: Antimicrobial activity against bloodstream forms of Trypanosoma brucei brucei overexpressing type I nitroreductase assessed as reduction in cell viability after 3 days by alamar blue assay in presence of tetracycline. It counts as functional, organism-based. The note with it: 72 h. A general note: Resazurin is reduced to fluorescent resorufin, in cell work by metabolically active cells.

Data set [9] concerns Trypanosoma brucei brucei. Description: Ratio of IC50 for bloodstream forms of Trypanosoma brucei brucei overexpressing type I nitroreductase in absence of tetracycline to IC50 for bloodstream forms of Trypanosoma brucei brucei overexpressing type I nitroreductase in presence of tetracycline. Format: functional.
The test system of data set [10] is Trypanosoma cruzi. Description: Activity of histidine tagged recombinant Trypanosoma cruzi type 1 nitroreductase assessed as NADH oxidation at 100 uM by spectrophotometry method. In a few lines:
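Purified recombinant T. cruzi type I nitroreductase, prepared and assayed per earlier work. Specific activity expressed as NADH oxidized per min per mg protein.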

Data set [11] deals with Trypanosoma brucei brucei. Description: Antimicrobial activity against bloodstream forms of Trypanosoma brucei brucei assessed as reduction in cell viability after 3 days by alamar blue assay. The note with it: 72 h. It counts as functional, organism-based.
The subject of data set [12] is Trypanosoma brucei brucei. Description: Antimicrobial activity against bloodstream forms of Trypanosoma brucei brucei overexpressing type I nitroreductase assessed as reduction in cell viability after 3 days by alamar blue assay in absence of tetracycline. Format: functional, organism-based. As to conditions: 72 h.
Data set [13] relates to Trypanosoma brucei brucei. Description: Activity of histidine tagged recombinant Trypanosoma brucei brucei type 1 nitroreductase assessed as NADH oxidation at 100 uM by spectrophotometry method. In outline:
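Purified recombinant his-tagged T. b. brucei type I nitroreductase. Each nitrotriazole substrate at 100 µM with NADH at 100 µM. NADH oxidation followed spectrophotometrically at 340 nm. Specific activity expressed as nmol NADH oxidized per min per mg enzyme.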

Data set [14] is described as follows: Half life in human liver S9 microsomes in absence of NADPH by LC-MS/MS method.
Data set [15] is described as follows: Half life in human liver S9 microsomes in presence of NADPH by LC-MS/MS method.
For data set [16], the system named is Trypanosoma cruzi. Description: Antichagasic activity against firefly luciferase expressing trypamastigote forms of transgenic Trypanosoma cruzi Y infected in Balb/c mouse assessed as reduction in parasite level at 15 mg/kg/day, ip dosed for 10 days by luciferase reporter gene assay. Format: functional. The note with it: 240 h. In outline: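 Balb/c mice were infected with luciferase-expressing T. cruzi Y trypomastigotes and imaged at baseline after i.p. D-luciferin 150 mg/kg in PBS. Ratio = post-treatment / pre-treatment luciferase signal per animal; group mean ± SD.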
(Reporter assays use an easily measured gene product as a stand-in for the process of interest.)

Take `N#Cc1ccccc1N1CCN(CC(=O)N2CCN(c3ccccc3C#N)CC2)CC1`: the selectivity ratio turned out to be 9.9 in [1], 5 in [2] and 4 in data set [7]. Moreover, the IC50 in data set [3] turned out to be 127 µM; in data set [4], 24.3 µM; in [5], 12.8 µM; in data set [6], 25.7 µM.
For the compound `O=C(Cn1cnc([N+](=O)[O-])n1)N1CCN(C(=O)C2CC2)CC1`, the selectivity ratio in [1] was found to be 1.83; in data set [2] it was 1.05; in data set [7] it was 5.12. In addition, the IC50 is 156 µM in data set [3], 30.6 µM in [4], 85.2 µM in data set [5] and 148 µM in data set [6].
For the compound `Cc1ccc(N2CCN(CC(=O)N3CCN(c4ccc(C)cc4)CC3)CC2)cc1`, the selectivity ratio was found to be 8.1 in [1], 7 in data set [2] and 9 in data set [7]. The IC50 amounted to 213 µM in data set [3], 24.2 µM in data set [4], 26.3 µM in data set [5] and 29.8 µM in data set [6].
Turning to `O=C(Cn1cnc([N+](=O)[O-])n1)N1CCN(c2ccc(C(F)(F)F)cc2)CC1`, the selectivity ratio stood at 48 in [1], 340 in data set [2] and 108 in [7]. In addition, the IC50 amounted to 0.85 µM in data set [8]; 202 µM in [3]; 1.88 µM in [4]; 4.22 µM in data set [5]; 17.5 µM in data set [11]; 13.6 µM in data set [12]. Further, in [6], the IC50 worked out at 0.596 µM. In addition, the “Ratio IC50” value in data set [9] is listed as 16. The results for the Activity in [10] and in data set [13] were 707 nmol/min/mg and 2190 nmol/min/mg, respectively.
With `Cc1ccc(N2CCN(C(=O)Cn3cnc([N+](=O)[O-])n3)CC2)cc1`, the results for the selectivity ratio in data set [1], in data set [2] and in data set [7] were 15, 112 and 14, respectively. The IC50 is 148 µM in [3]; 10.8 µM in data set [4]; 9.91 µM in data set [5]; more than 30 µM in [11]; 1.33 µM in [6]. For the same compound, the Activity in [10] was 787 nmol/min/mg; in data set [13], 2190 nmol/min/mg.
Take `O=C(CN1CCN(c2ccc(Cl)cc2)CC1)N1CCN(c2ccc(Cl)cc2)CC1`: the results for the selectivity ratio in data set [1], in data set [2] and in data set [7] were 9, 19 and 6, respectively. Besides, the IC50 in data set [3] was determined as 116 µM; in data set [4], 18 µM; in data set [5], 12.6 µM; in [6] it was 6.06 µM.
For the compound `O=C(Cn1cnc([N+](=O)[O-])n1)N1CCN(C(c2ccccc2)c2ccc(Cl)cc2)CC1` (stereo not given), the selectivity ratio in data set [1] came out at 6.43; in data set [2], 302; in [7] it was 14.6. Also, the IC50 in data set [8] was found to be 1.04 µM; in data set [3], 21.9 µM; in [4] it was 1.45 µM; in data set [5] it was 3.41 µM; in data set [11] it was 2.75 µM; in data set [12], 3.86 µM. Also, the IC50 in data set [6] was determined as 0.073 µM. For the same compound, the “Ratio IC50” value in data set [9] is 3.7. The Activity in [10] amounted to 672 nmol/min/mg; in [13], 3910 nmol/min/mg.
As to `COc1ccc(N2CCN(C(=O)Cn3cnc([N+](=O)[O-])n3)CC2)cc1`, the selectivity ratio was determined as 8.1 in data set [1], 54.7 in data set [2] and 7.18 in [7]. Also, the IC50 was 133 µM in data set [3], 18.5 µM in data set [4], 16.4 µM in data set [5] and 2.42 µM in data set [6].
Regarding `O=C(CN1CCN(c2ccc(C(F)(F)F)cc2)CC1)N1CCN(c2ccc(C(F)(F)F)cc2)CC1`, the results for the selectivity ratio in data set [1], in data set [2] and in data set [7] were 1.2, 12 and 6, respectively. Further, the IC50 in data set [3] was 31.7 µM; in data set [4], 5.03 µM; in [5] it was 24.6 µM; in data set [6] it was 2.71 µM.
On to `O=C(Cn1ccnc1[N+](=O)[O-])N1CCN(c2ncccn2)CC1`, for which the selectivity ratio in data set [1] turned out to be 1.79; in data set [2], 1.97; in [7] it was 2.11. The IC50 is 280 µM in [3], 133 µM in data set [4], 157 µM in data set [5] and 142 µM in data set [6].
Turning to `O=C(Cn1cnc([N+](=O)[O-])n1)N1CCN(c2ncccn2)CC1`, the values for the selectivity ratio in [1], in data set [2] and in data set [7] were 4.5, 15 and 6.52, respectively. Moreover, the half-maximal inhibitory concentration (IC50) in data set [3] was 150 µM; in data set [4], 22.9 µM; in [5] it was 33.4 µM; in data set [11], more than 30 µM; in data set [6], 10 µM. In addition, the Activity in data set [10] came to 743 nmol/min/mg; in data set [13], 2060 nmol/min/mg.
As for `O=C(Cn1cnc([N+](=O)[O-])n1)N1CCN(c2ccc(Cl)cc2)CC1`, the selectivity ratio in data set [1] was more than 4; in data set [2], more than 254; in data set [7], more than 30. The IC50 in data set [3] was more than 285 µM; in data set [4], 9.39 µM; in data set [5] it was 74.3 µM; in data set [11], more than 30 µM; in data set [6], 1.12 µM. Besides, the values for the Activity in data set [10] and in data set [13] were 761 nmol/min/mg and 2180 nmol/min/mg, respectively.
As to `O=C(CN1CCN(c2ccc(Cl)c(Cl)c2)CC1)N1CCN(c2ccc(Cl)c(Cl)c2)CC1`, the selectivity ratio in data set [1] was less than 1; in data set [2], 11; in [7] it was 3. Further, the IC50 in data set [3] turned out to be 20.2 µM; in data set [4] it was 6.27 µM; in data set [5], 26 µM; in data set [6] it was 1.81 µM.
`O=C(Cn1cnc([N+](=O)[O-])n1)N1CCN(c2ccccn2)CC1`: the selectivity ratio in data set [1] was 8.98; in [2], 37.3; in data set [7] it was 9.35. For the same compound, the IC50 was found to be 173 µM in data set [3], 18.5 µM in data set [4], 19.3 µM in [5] and 4.64 µM in data set [6].
With `O=C(Cn1cnc([N+](=O)[O-])n1)N1CCN(Cc2ccc(C(F)(F)F)cc2)CC1`, the IC50 was 1.78 µM in data set [8]; 111 µM in data set [3]; 9.7 µM in data set [4]; 1.39 µM in data set [5]; 26 µM in [11]; more than 30 µM in data set [12]. In addition, the IC50 in data set [6] came to 0.862 µM. In addition, the half-life in data set [14] and in data set [15] was more than 3 h each time. Besides, the figures for the Activity in [10] and in data set [13] were 701 nmol/min/mg and 3800 nmol/min/mg, respectively.
On to `O=C(Cn1ccnc1[N+](=O)[O-])NCc1ccccc1` [BENZNIDAZOLE], for which the inhibition in vivo at 15 mg/kg/day in [16] came to 99%. In addition, the Activity in data set [10] was 680 nmol/min/mg; in [13], 1540 nmol/min/mg.
`N#Cc1ccccc1N1CCN(C(=O)Cn2cnc([N+](=O)[O-])n2)CC1`: the selectivity ratio came to 19 in [1], 75 in data set [2] and 15 in data set [7]. Also, the IC50 in data set [3] was 213 µM; in [4], 14.6 µM; in data set [5], 11.3 µM; in data set [6], 2.85 µM.

By IC50 is commonly meant the concentration at which inhibition is half-maximal. A word on the half-life: it is the time in which the quantity being followed falls by half. For orientation: inhibition in vivo means the drop in the measured response relative to a control, in per cent.

Values taken from ChEMBL document CHEMBL3632593, “3-Nitrotriazole-based piperazides as potent antitrypanosomal agents” (Eur J Med Chem, 2015).
